Data from ChEMBL document CHEMBL2150885, “Dual anticoagulant/antiplatelet persulfated small molecules” (Eur J Med Chem, 2011).
Activity calls are given as the source filed them. The rule behind the calls is not given here.

Key:
Plasma [1] = experiment: Anticoagulant activity in human plasma assessed as concentration required to double activated partial thromboplastin time; assay type: functional
How it was run: (§1)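 Pooled citrated human plasma; compounds in water (10% DMSO for some), final 5 × 10⁻³ to 0.05 × 10⁻³ M; heparin 0.1–10 UI/mL as reference. APTT, PT and TT measured on a coagulometer with commercial kits, clotting time in s. Duplicates repeated on three days (n = 6). Concentration doubling clotting time obtained by linear regression of each concentration-response curve.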

Plasma [2] = experiment: Anticoagulant activity in human plasma assessed as concentration required to double thrombin time at 5 x 10^-3 M; assay type: functional, cell-free; how it was run: as §1
[3] = biological target: Prothrombin (Homo sapiens) (UniProt P00734); experiment: Inhibition of human thrombin using Tosyl-Gly-Pro-Arg-p-nitroaniline as substrate at 1 x 10^-3 M by chromogenic substrate hydrolysis assay
How it was run: (§2)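 Chromogenic hydrolysis in 50 mM Tris/HCl pH 8.3, 227 mM NaCl, 0.1% BSA, with and without bovine antithrombin III (1 U/mL final). Human factor Xa 0.5 U/mL with CBS 31.39 […], or human thrombin 0.06 U/mL with Chromozym TH […]. Absorbance at 405 nm, enzyme-free blank subtracted; initial slope vs water control gives % inhibition. Compounds at 1 × 10⁻³ M; n = 6.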

Plasma [4] = experiment: Anticoagulant activity in human plasma assessed as effect on prothrombin level by PT clotting time with factor II deficient plasma at 1 x 10^-3 M
Plasma [5] = experiment: Anticoagulant activity in human plasma assessed as concentration required to double prothrombin time at 5 x 10^-3 M; assay type: functional, cell-free; how it was run: as §1
[6] = biological target: Antithrombin-III (Bos taurus) (UniProt P41361); experiment: Inhibition of bovine antithrombin-3 at 1 x 10^-3 M
[7] = biological target: Coagulation factor X (Homo sapiens) (UniProt P00742); experiment: Inhibition of human factor 10a using CH3SO2-D-Leu-Gly-Arg-pNA, AcOH as substrate at 1 x 10^-3 M by chromogenic substrate hydrolysis assay; how it was run: as §2
Plasma [8] = experiment: Anticoagulant activity in human plasma assessed as effect on APC level using CBS 42.46 as synthetic substrate at 1 x 10^-3 M; assay type: functional
How it was run: (§3)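 Compound in saline added to citrated human plasma. Protein C activated by a snake venom-derived activator; enzyme formed quantified by amidolytic activity on chromogenic substrate CBS 42.46. Calibration curve linear 3–150%; normal and pathological control plasmas verify accuracy. Compounds at 1 × 10⁻³ M.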

MCF7 = experiment: Cytotoxicity against human ER-positive MCF7 cells at 1.5 x 10^-4 after 48 hrs; assay type: cell-based; conditions: mcf7, 48 h
Plasma [9] = experiment: Anticoagulant activity in human plasma assessed as concentration required to double prothrombin time; assay type: functional; how it was run: as §1
[10] = Cytotoxicity against human A375-C5 cells at 1.5 x 10^-4 after 48 hrs; assay type: cell-based; conditions: a375-c5, 48 h
NCI-H460 = experiment: Cytotoxicity against human NCI-H460 cells at 1.5 x 10^-4 after 48 hrs; assay type: cell-based; conditions: nci-h460, 48 h
Blood [11] = experiment: Anticoagulant activity in human whole blood assessed as clotting time at 6.25 x 10'4 M by thromboelastography assay; assay type: functional
How it was run: (§4)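 Citrated whole blood (citrate:blood 1:9) from healthy donors. Compound in saline diluted 1:16 into blood to final 3.12 × 10⁻⁴ or 6.25 × 10⁻⁴ M; saline control. Thromboelastography with intrinsic activator (InTEM); R clotting time and K clot formation time in s. Mean of three independent experiments in duplicate.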

Platelet [12] = experiment: Antiplatelet activity against arachidonic acid-induced platelet aggregation in human blood at 6.25 x 10^-4 M measured for 6 mins by multiplate electrical impedance aggregometry; assay type: functional, cell-based
How it was run: (§5)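 Hirudin-anticoagulated (final […]) healthy-donor whole blood, used within 0.5–1 h. Compound in saline to final 6.25 × 10⁻⁴ M; saline control, acetylsalicylic acid 6.25 × 10⁻⁴ M reference. Blood mixed with saline at 37 °C for 180 s, then agonist at final TRAP-6 […], arachidonic acid 0.5 mM or ADP […]. Impedance recorded 6 min; AUC from mean of two curves, accepted if within 20%.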

Platelet [13] = experiment: Antiplatelet activity against adenosine diphosphate-induced platelet aggregation in human blood at 6.25 x 10^-4 M measured for 6 mins by multiplate electrical impedance aggregometry; assay type: functional, cell-based; how it was run: as §5
Platelet [14] = experiment: Antiplatelet activity against thrombin receptor-activating peptide-6-induced platelet aggregation in human blood at 6.25 x 10^-4 M measured for 6 mins by multiplate electrical impedance aggregometry; assay type: functional, cell-based; how it was run: as §5
Blood [15] = experiment: Anticoagulant activity in human whole blood assessed as clotting formation time at 6.25 x 10'4 M by InTEM-TEG assay; assay type: functional; how it was run: as §4
[16] = Antiplatelet activity against collagen-epinephrine-activated platelet in human blood assessed as closure time at 6.25 x 10^-4 M; assay type: functional
How it was run: (§6)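 Healthy-donor whole blood collected into hirudin (final […]), analysed within 0.5–1 h. Closure time measured in a PFA-100 under high shear through an aperture, platelets activated by a collagen-coated membrane with ADP or epinephrine.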

[17] = Antiplatelet activity against collagen-ADP-activated platelet in human blood assessed as closure time at 6.25 x 10^-4 M; assay type: functional; how it was run: as §6
Plasma [18] = experiment: Anticoagulant activity in human plasma assessed as effect on prothrombin level by PT clotting time with factor II deficient plasma
Plasma [19] = experiment: Anticoagulant activity in human plasma assessed as effect on APC level using CBS 42.46 as synthetic substrate; assay type: functional, cell-free; how it was run: as §3

Antithrombin-III (Bos taurus), sequence (P41361 whole entry): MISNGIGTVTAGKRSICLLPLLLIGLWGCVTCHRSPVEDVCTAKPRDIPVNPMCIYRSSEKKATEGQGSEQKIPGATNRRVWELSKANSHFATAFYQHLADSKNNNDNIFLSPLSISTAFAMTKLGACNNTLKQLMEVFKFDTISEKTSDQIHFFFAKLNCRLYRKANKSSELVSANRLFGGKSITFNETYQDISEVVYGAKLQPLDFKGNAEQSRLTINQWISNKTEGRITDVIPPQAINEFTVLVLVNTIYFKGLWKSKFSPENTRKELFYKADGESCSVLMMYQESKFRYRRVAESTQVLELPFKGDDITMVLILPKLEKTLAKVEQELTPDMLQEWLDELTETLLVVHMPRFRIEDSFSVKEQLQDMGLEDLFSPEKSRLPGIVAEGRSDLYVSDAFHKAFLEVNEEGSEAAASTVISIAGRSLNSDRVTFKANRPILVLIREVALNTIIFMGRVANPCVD
Coagulation factor X (Homo sapiens), sequence (P00742 41-179 limits assumed): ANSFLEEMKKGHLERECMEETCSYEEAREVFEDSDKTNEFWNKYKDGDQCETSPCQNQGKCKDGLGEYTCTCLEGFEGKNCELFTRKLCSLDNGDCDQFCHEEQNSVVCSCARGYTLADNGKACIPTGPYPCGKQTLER
Coagulation factor X (Homo sapiens), sequence (P00742 235-488 limits assumed): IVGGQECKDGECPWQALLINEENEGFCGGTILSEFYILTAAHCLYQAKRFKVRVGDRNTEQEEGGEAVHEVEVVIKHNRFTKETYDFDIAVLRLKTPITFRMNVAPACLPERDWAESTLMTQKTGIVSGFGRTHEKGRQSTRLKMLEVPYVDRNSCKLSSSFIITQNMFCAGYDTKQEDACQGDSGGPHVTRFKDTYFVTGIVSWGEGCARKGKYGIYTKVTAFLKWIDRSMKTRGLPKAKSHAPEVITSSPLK

inhibition [3]	inhibition [6]	inhibition [7]	Compound	2aPTT (Plasma [1])	Activity (Plasma [1])	Activity (Plasma [2])	Activity (Plasma [4]) [%]	Activity (Plasma [5])	Activity (Plasma [8]) [%]	Activity (MCF7)	2PT (Plasma [9]) [mM]	Activity (Plasma [9])	Activity [10]	Activity (NCI-H460)	AUC (Platelet [12]) [AU.min]	AUC (Platelet [13]) [AU.min]	AUC (Platelet [14]) [AU.min]	further results
inactive	inactive	inactive	O=C(/C=C/c1ccc(OS(=O)(=O)[O-])c(OS(=O)(=O)[O-])c1)O[C@@H]1C[C@](OS(=O)(=O)[O-])(C(=O)O)C[C@@H](OS(=O)(=O)[O-])[C@H]1OS(=O)(=O)[O-].[Na+].[Na+].[Na+].[Na+].[Na+] [CHLOROGENIC ACID PERSULFATE]	3.66 mM	Dose-dependent effect	inactive	82	inactive	95									
inactive	inactive	inactive	Cc1cc(=O)oc2cc(O[C@@H]3O[C@H](COS(=O)(=O)[O-])[C@@H](OS(=O)(=O)[O-])[C@H](OS(=O)(=O)[O-])[C@H]3OS(=O)(=O)[O-])ccc12.[Na+].[Na+].[Na+].[Na+]	1.18 mM	Dose-dependent effect	inactive	64.5		97	Non-toxic	> 5	Dose-dependent effect	Non-toxic	Non-toxic				
inactive	inactive	inactive	O=C(O)c1cc(OS(=O)(=O)[O-])c(OS(=O)(=O)[O-])c(OS(=O)(=O)[O-])c1.[Na+].[Na+].[Na+]	1.96 mM	Dose-dependent effect	inactive	61.5	inactive	101	Non-toxic			Non-toxic	Non-toxic				
inactive	inactive	inactive	O=S(=O)([O-])OCc1ccccc1O[C@@H]1O[C@H](COS(=O)(=O)[O-])[C@@H](OS(=O)(=O)[O-])[C@H](OS(=O)(=O)[O-])[C@H]1OS(=O)(=O)[O-].[Na+].[Na+].[Na+].[Na+].[Na+] [SALICIN PERSULFATE]	0.899 mM	Dose-dependent effect	inactive	66		93	Non-toxic	> 5	Dose-dependent effect	Non-toxic	Non-toxic				
inactive	inactive	inactive	O=c1ccc2cc(O[C@@H]3O[C@H](COS(=O)(=O)[O-])[C@@H](OS(=O)(=O)[O-])[C@H](OS(=O)(=O)[O-])[C@H]3OS(=O)(=O)[O-])c(OS(=O)(=O)[O-])cc2o1.[Na+].[Na+].[Na+].[Na+].[Na+] [ESCULIN PERSULFATE]	0.309 mM	Dose-dependent effect	inactive	64.5		87	Non-toxic	> 5	Dose-dependent effect	Non-toxic	Non-toxic	980	980	890	Time (Blood [11]): 340 s; Time (Blood [15]): 95 s
inactive	inactive	inactive	O=C1O[C@H]([C@H](COS(=O)(=O)[O-])OS(=O)(=O)[O-])C(OS(=O)(=O)[O-])=C1OS(=O)(=O)[O-].[Na+].[Na+].[Na+].[Na+] [ASCORBIC ACID PERSULFATE]	0.315 mM	Dose-dependent effect	inactive	91.5		94		> 5	Dose-dependent effect			905	680	1100	Time [16]: 121 s; Time [17]: 106 s; Time (Blood [11]): 205 s; Time (Blood [15]): 84 s

More lines, now with the values behind:

Compound	inhibition [3]	inhibition [6]	inhibition [7]	2aPTT (Plasma [1])	Activity (Plasma [1])	Activity (Plasma [2])	Activity (Plasma [4]) [%]	Activity (Plasma [5])	Activity (Plasma [8]) [%]	Activity (MCF7)	2PT (Plasma [9]) [mM]	Activity (Plasma [9])	Activity [10]	Activity (NCI-H460)	AUC (Platelet [12]) [AU.min]	AUC (Platelet [13]) [AU.min]	AUC (Platelet [14]) [AU.min]	further results
COc1ccc([C@@H]2CC(=O)c3c(O)cc(O[C@@H]4O[C@H](CO[C@@H]5O[C@@H](C)[C@H](OS(=O)(=O)[O-])[C@@H](OS(=O)(=O)[O-])[C@H]5OS(=O)(=O)[O-])[C@@H](OS(=O)(=O)[O-])[C@H](OS(=O)(=O)[O-])[C@H]4OS(=O)(=O)[O-])cc3O2)cc1O.[Na+].[Na+].[Na+].[Na+].[Na+].[Na+] [HEXASULFATED HESPERIDIN]				4.13 ×10⁻⁴ M			47.5		85	Non-toxic			Non-toxic	Non-toxic	150	150	1200	
CC(=O)Oc1ccccc1C(=O)O															230			
O=c1oc2c(OS(=O)(=O)O)c(OS(=O)(=O)O)cc3c(=O)oc4c(OS(=O)(=O)O)c(OS(=O)(=O)O)cc1c4c23						inactive		inactive										
C[C@@H]1O[C@@H](OC[C@H]2O[C@@H](Oc3c(-c4ccc(OCCOS(=O)(=O)[O-])c(OCCOS(=O)(=O)[O-])c4)oc4cc(OCCOS(=O)(=O)[O-])cc(O)c4c3=O)[C@H](OS(=O)(=O)[O-])[C@@H](OS(=O)(=O)[O-])[C@@H]2OS(=O)(=O)[O-])[C@H](OS(=O)(=O)[O-])[C@H](OS(=O)(=O)[O-])[C@H]1OS(=O)(=O)[O-].[Na+].[Na+].[Na+].[Na+].[Na+].[Na+].[Na+].[Na+].[Na+]							10.9		38.5	Non-toxic			Non-toxic	Non-toxic	330	330	840	Activity (Plasma [18]): Dose-dependent effect; Activity (Plasma [19]): Dose-dependent effect
